Consider five molecules from ChEMBL document CHEMBL4706680, “Small-Molecule HSP27 Inhibitor Abolishes Androgen Receptors in Glioblastoma” (J Med Chem, 2021).

The source made the active and inactive calls. No cut-off for these calls is given here.

One series relates to T98G. The experiment in a line: Antiproliferative activity against human T98G cells overexpressing AR assessed as reduction in cell viability incubated for 48 hrs by MTT assay. The series is classed as functional, cell-based. The essentials: (§1)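 MTT assay; 3000 cells/well in RPMI 1640 or DMEM with 10% FBS, seeded 24 h, then exposed 48 h to a range of concentrations in DMSO (final ≤0.1%); vehicle controls. MTT 1 mg/mL for 2 h at 37 °C, dye dissolved in DMSO, absorbance 570 nm; eight replicates; IC50 by nonlinear regression.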

Another series concerns U-251. The series is described as follows: Antiproliferative activity against human U-251 cells assessed as reduction in cell viability incubated for 48 hrs by MTT assay. The series is classed as functional, cell-based. To be noted: U-251, 48 h. The method in brief: as §1
The test system of the next series is A 172. The series is described as follows: Antiproliferative activity against human A 172 cells assessed as reduction in cell viability incubated for 48 hrs by MTT assay. The series is classed as functional, cell-based. To be noted: A 172, 48 h. The essentials:
as §1

The subject of another series is U-87 MG. The experiment in a line: Antiproliferative activity against human U87 cells assessed as reduction in cell viability incubated for 48 hrs by MTT assay. The series is classed as functional, cell-based, U-87MG ATCC. The method in brief: as §1
The nature of series [1]: Toxicity in CD1 mouse assessed as induction of dehydration at 80 mg/kg/day, ip administered thrice weekly and observed at day 5 to 7. The series is classed as organism-based. To be noted: in vivo, 72 h, time 3 day. The method in brief:
(§2)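 Male CD-1 mice, four per group, given 80 mg/kg in PBS IP three times weekly; vehicle DMSO. Mice were euthanized when toxicity signs appeared, otherwise at day 10. Body weight was recorded at first and last dosing days. Non-fasted cardiac blood was taken after euthanasia for an automated hematology analyzer.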

Series [2] can be described thus: Toxicity in CD1 mouse assessed as reduction in food consumption at 80 mg/kg/day, ip administered thrice weekly and observed at day 5 to 7. The series is classed as organism-based. The note with it: in vivo, 72 h, time 3 day. The essentials: as §2
Series [3] can be described thus: Toxicity in CD1 mouse assessed as decrease in body weight at 80 mg/kg/day, ip administered thrice weekly and observed at day 5 to 7. The series is classed as organism-based. The note with it: in vivo, 72 h, time 3 day. The method in brief:
as §2

A short description of series [4]: Toxicity in CD1 mouse assessed as effect on WBC count at 80 mg/kg/day, ip administered thrice weekly by hematology analyzer. The series is classed as organism-based. The note with it: in vivo, 72 h, time 3 day. The essentials: as §2
A short description of series [5]: Toxicity in CD1 mouse assessed as effect on neutrophils count at 80 mg/kg/day, ip administered thrice weekly by hematology analyzer. The series is classed as organism-based. The note with it: in vivo, 72 h, time 3 day. The method in brief:
as §2

A short description of series [6]: Toxicity in CD1 mouse assessed as effect on lymphocyte at 80 mg/kg/day, ip administered thrice weekly by hematology analyzer. The series is classed as organism-based. To be noted: in vivo, 72 h, time 3 day. The essentials:
as §2

The nature of series [7]: Toxicity in CD1 mouse assessed as effect on monocytes at 80 mg/kg/day, ip administered thrice weekly by hematology analyzer. The series is classed as organism-based. To be noted: in vivo, 72 h, time 3 day. The method in brief:
as §2

Series [8] can be described thus: Toxicity in CD1 mouse assessed as effect on eosinophil count at 80 mg/kg/day, ip administered thrice weekly by hematology analyzer. The series is classed as organism-based. To be noted: in vivo, 72 h, time 3 day. The method in brief:
as §2

Series [9] can be described thus: Toxicity in CD1 mouse assessed as effect on basophil count at 80 mg/kg/day, ip administered thrice weekly by hematology analyzer. The series is classed as organism-based. The note with it: in vivo, 72 h, time 3 day. The method in brief: as §2
Series [10] in a line: Toxicity in CD1 mouse assessed as effect on RBC count at 80 mg/kg/day, ip administered thrice weekly by hematology analyzer. The series is classed as organism-based. The note with it: in vivo, 72 h, time 3 day. The essentials: as §2
Series [11] can be described thus: Toxicity in CD1 mouse assessed as effect on hemoglobin count at 80 mg/kg/day, ip administered thrice weekly by hematology analyzer. The series is classed as organism-based. To be noted: in vivo, 72 h, time 3 day. The essentials:
as §2

Series [12] is described as follows: Toxicity in CD1 mouse assessed as effect on hematocrit count at 80 mg/kg/day, ip administered thrice weekly by hematology analyzer. The series is classed as organism-based. To be noted: in vivo, 72 h, time 3 day. The essentials: as §2
The nature of series [13]: Toxicity in CD1 mouse assessed as effect on MCV count at 80 mg/kg/day, ip administered thrice weekly by hematology analyzer. The series is classed as organism-based. To be noted: in vivo, 72 h, time 3 day. The essentials:
as §2

A short description of series [14]: Toxicity in CD1 mouse assessed as effect on MCH count at 80 mg/kg/day, ip administered thrice weekly by hematology analyzer. To be noted: in vivo, 72 h, time 3 day. The series is classed as organism-based. The essentials: as §2
Series [15] can be described thus: Toxicity in CD1 mouse assessed as effect on MCHC count at 80 mg/kg/day, ip administered thrice weekly by hematology analyzer. The series is classed as organism-based. The note with it: in vivo, 72 h, time 3 day. The essentials:
as §2

A short description of series [16]: Toxicity in CD1 mouse assessed as effect on RDW-CV at 80 mg/kg/day, ip administered thrice weekly by hematology analyzer. The note with it: in vivo, 72 h, time 3 day. The series is classed as organism-based. The essentials: as §2
Series [17] is described as follows: Toxicity in CD1 mouse assessed as effect on PLT at 80 mg/kg/day, ip administered thrice weekly by hematology analyzer. The series is classed as organism-based. The note with it: in vivo, 72 h, time 3 day. The method in brief: as §2
Series [18] is described as follows: Toxicity in CD1 mouse assessed as effect on MPV at 80 mg/kg/day, ip administered thrice weekly by hematology analyzer. The series is classed as organism-based. To be noted: in vivo, 72 h, time 3 day. The method in brief: as §2
The target in series [19] is Heat shock protein beta-1 (Homo sapiens) (UniProt P04792). The note with it: T98G, dose 10.0 nM, time 12.0 hrs.
Chain of Heat shock protein beta-1 (Homo sapiens) (P04792 whole entry): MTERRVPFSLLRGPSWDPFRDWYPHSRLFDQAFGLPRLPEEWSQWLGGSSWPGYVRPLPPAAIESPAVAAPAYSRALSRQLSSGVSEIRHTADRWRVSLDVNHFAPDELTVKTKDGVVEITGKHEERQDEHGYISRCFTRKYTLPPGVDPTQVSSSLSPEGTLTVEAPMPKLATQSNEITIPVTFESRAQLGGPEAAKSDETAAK
A short description of series [20]: Dissociation constant, pKa of the compound. The series is classed as physicochemical.
Series [21] in a line: Toxicity in CD1 mouse assessed as acute pain at 80 mg/kg/day, ip administered thrice weekly and measured at day 10. To be noted: in vivo, 72 h, time 3 day. The series is classed as organism-based. The essentials: as §2
Series [22] in a line: Toxicity in CD1 mouse assessed as decrease in body weight at 80 mg/kg/day, ip administered thrice weekly and measured at day 10. The series is classed as organism-based. The note with it: in vivo, 72 h, time 3 day. The method in brief: as §2

With `CCS(=O)(=O)N(C)c1ccc(NC(=O)c2ccc(OC)cc2)cc1OCc1cc(OC)ccc1OC`, the IC50 amounted to 5.71 nM in the series with T98G, 6.97 nM in the series with U-251, 8.21 nM in the series on A 172 and 7.83 nM in the series on U-87 MG. The Activity result in [1] is “Toxic”; in series [2], “Toxic”; in series [3], “Toxic”; in [4], “Non-Toxic”; in [5] it was “Non-Toxic”; in series [6], “Non-Toxic”. The Activity result in series [7], in series [8], in series [9], in [10], in series [11] and in series [12] was “Non-Toxic” in each case. Besides, the Activity entry in [13], in [14], in [15], in [16], in series [17] and in series [18] was “Non-Toxic” throughout.

With `C[C@]12CCC(=O)C[C@@H]1CC[C@@H]1[C@@H]2CC[C@]2(C)[C@@H](O)CC[C@@H]12`, the inhibition entry in [19] is “inactive”.

Turning to `CS(=O)(=O)Nc1ccc([N+](=O)[O-])cc1Oc1ccccc1` [NIMESULIDE], the pKa in [20] was 5.93.

Regarding `COc1ccc(C(=O)Nc2ccc(N(C)S(C)(=O)=O)c(OCc3cc(OC)ccc3OC)c2)cc1`, the half-maximal inhibitory concentration (IC50) worked out at 1.85 nM with T98G, 1.57 nM in the series with U-251, 3.13 nM with A 172 and 3.05 nM in the series with U-87 MG. In addition, the Activity result is recorded as “Toxic” in series [1]; “Toxic” in series [2]; “Toxic” in series [3]; “Non-Toxic” in [4]; “Non-Toxic” in [5]; “Non-Toxic” in [6]. Also, the Activity result in series [7], in series [8], in [9], in series [10], in series [11] and in [12] was “Non-Toxic” each time. For the same molecule, the Activity entry in [13], in series [14], in series [15], in series [16], in series [17] and in series [18] was “Non-Toxic” in each case.

For the molecule `CCS(=O)(=O)Nc1ccc(NC(=O)c2ccc(OC)cc2)cc1OCc1cc(OC)ccc1OC`, the IC50 with T98G came to 4.87 nM; with U-251, 6.39 nM; with A 172, 11.9 nM; in the series on U-87 MG it was 6.74 nM. Moreover, the Activity entry in [21], in [22] and in series [3] was “Non-Toxic” throughout.
